According to ChEMBL document CHEMBL4138113, “Novel propanamides as fatty acid amide hydrolase inhibitors” (Eur J Med Chem, 2017):
The source made the active and inactive calls.

How the values were obtained:
[1] = molecular target: Fatty-acid amide hydrolase 1 (Homo sapiens, UniProt O00519, T488A); assay: Inhibition of FAAH T488A mutant (unknown origin) expressed in human HeLa cells using [3H]AEA as substrate after 2 hrs by liquid scintillation counting analysis; format: cell-based
[2] = molecular target: T1, Fatty-acid amide hydrolase 1 (Mus musculus) (UniProt O08914); assay: Inhibition of B6CBAF1/J mouse brain FAAH using [3H]AEA as substrate after 10 mins in presence of N-(3-Chloropyridin-2-yl)-2-(4-((2-(trifluoromethyl)pyridin-4-yl)amino)phenyl)propanamide by Dixon plot analysis
T1 sequence (whole entry): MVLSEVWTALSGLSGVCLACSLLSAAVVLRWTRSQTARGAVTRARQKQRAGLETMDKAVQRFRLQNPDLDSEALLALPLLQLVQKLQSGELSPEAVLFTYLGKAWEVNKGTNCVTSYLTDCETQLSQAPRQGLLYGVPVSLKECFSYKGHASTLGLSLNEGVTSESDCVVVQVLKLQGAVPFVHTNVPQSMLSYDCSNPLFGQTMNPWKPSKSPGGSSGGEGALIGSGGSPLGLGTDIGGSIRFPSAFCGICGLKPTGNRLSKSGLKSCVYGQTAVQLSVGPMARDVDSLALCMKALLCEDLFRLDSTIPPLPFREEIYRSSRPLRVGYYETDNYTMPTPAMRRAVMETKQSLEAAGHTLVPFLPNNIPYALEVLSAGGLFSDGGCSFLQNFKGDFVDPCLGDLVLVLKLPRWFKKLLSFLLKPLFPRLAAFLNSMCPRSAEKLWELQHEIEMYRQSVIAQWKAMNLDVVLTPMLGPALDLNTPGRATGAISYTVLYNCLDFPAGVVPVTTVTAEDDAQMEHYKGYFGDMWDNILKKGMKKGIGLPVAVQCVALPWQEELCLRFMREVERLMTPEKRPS
Method in brief: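 Kinetic study in brain homogenate from male B6CBAF1/J mice (0.3 µg protein per assay). [3H]AEA hydrolysis ran for 10 min at 37 °C in Tris-EDTA buffer, pH 7.4, with the AEA:fatty acid-free BSA ratio held at 1:~4.5. Products were separated on charcoal and counted by scintillation. Competitive, mixed-type and non-competitive fits were compared by Akaike's criterion.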

[3] = molecular target: T2, Fatty-acid amide hydrolase 1 (Rattus norvegicus) (UniProt P97612); assay: Reversible inhibition of rat brain FAAH at 0.2 to 2 uM using [3H]AEA as substrate preincubated for 60 mins followed by 20 fold compound dilution and subsequent substrate addition by liquid scintillation counting analysis
T2 sequence (whole entry): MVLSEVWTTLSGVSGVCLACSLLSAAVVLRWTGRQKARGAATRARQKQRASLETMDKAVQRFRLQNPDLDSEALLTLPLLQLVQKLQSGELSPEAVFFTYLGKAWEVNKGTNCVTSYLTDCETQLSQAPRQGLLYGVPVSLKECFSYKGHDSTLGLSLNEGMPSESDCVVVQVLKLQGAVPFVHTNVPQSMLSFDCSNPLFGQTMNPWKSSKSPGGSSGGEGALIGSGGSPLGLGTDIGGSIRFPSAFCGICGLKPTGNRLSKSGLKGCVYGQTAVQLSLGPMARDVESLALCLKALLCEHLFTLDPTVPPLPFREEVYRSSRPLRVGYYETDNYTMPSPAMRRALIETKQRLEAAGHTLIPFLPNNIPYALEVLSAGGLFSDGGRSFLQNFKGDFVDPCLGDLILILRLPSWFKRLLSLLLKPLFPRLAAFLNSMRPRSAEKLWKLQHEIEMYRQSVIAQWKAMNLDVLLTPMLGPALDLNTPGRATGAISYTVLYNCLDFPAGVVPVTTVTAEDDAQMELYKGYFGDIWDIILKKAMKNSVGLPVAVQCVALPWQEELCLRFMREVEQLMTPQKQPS
Method in brief: (§1)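 Rat brain homogenate at 20-fold normal strength was preincubated with vehicle or compound for 60 min, then diluted 20-fold and assayed with [3H]AEA for 10 min at 37 °C. In parallel, compound was added to vehicle-preincubated aliquots at the post-dilution free concentrations and at the undiluted final concentrations. Tritium was counted after charcoal separation.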

[4] = molecular target: T2, Fatty-acid amide hydrolase 1 (Rattus norvegicus); assay: Inhibition of rat brain FAAH using [3H]AEA as substrate after 10 mins in presence of N-(3-Chloropyridin-2-yl)-2-(4-((2-(trifluoromethyl)pyridin-4-yl)amino)phenyl)propanamide by liquid scintillation counting analysis
Method in brief: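 Rat (Wistar or Sprague-Dawley) brain homogenate without cerebella, washed and pre-incubated 15 min at 37 °C to clear endogenous substrate. Compound (in ethanol or DMSO) was mixed with 1 µg protein on ice in 10 mM Tris-HCl, 1 mM EDTA, pH 7.4. Reaction used 0.5 µM [3H]AEA with fatty acid-free BSA for 10 min at 37 °C. It was stopped with charcoal/HCl, and supernatant tritium was counted. ≥5 half-log concentrations, ≥3 experiments; maximum inhibition = 100 − fitted bottom.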

[5] = molecular target: T3, Fatty-acid amide hydrolase 1 (Homo sapiens, UniProt O00519); assay: Inhibition of FAAH (unknown origin) expressed in human HeLa cells transfected with empty vector using [3H]AEA as substrate after 2 hrs by liquid scintillation counting analysis; format: cell-based
T3 sequence (O00519 whole entry): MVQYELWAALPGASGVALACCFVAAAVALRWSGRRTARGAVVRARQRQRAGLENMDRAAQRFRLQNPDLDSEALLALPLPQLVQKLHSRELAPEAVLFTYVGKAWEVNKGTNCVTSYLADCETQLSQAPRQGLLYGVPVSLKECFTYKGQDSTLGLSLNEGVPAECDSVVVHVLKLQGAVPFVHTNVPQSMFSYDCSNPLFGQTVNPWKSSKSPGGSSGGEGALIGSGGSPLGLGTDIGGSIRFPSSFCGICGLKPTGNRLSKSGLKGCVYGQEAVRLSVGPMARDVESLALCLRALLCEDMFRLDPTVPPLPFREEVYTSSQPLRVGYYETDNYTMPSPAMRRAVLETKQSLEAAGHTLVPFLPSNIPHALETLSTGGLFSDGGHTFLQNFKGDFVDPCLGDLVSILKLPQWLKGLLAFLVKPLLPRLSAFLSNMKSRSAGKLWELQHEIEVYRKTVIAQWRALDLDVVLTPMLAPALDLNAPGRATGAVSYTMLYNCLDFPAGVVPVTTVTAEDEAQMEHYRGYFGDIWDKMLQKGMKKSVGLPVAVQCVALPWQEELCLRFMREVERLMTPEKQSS

[6] = molecular target: T2, Fatty-acid amide hydrolase 1 (Rattus norvegicus); assay: Reversible inhibition of rat brain FAAH at 0.2 to 2 uM using [3H]AEA as substrate preincubated for 60 mins followed by substrate addition by liquid scintillation counting analysis; method in brief: as §1
[7] = molecular target: T4, Fatty-acid amide hydrolase 1 (Rattus norvegicus, UniProt P97612); assay: Competitive inhibition of rat brain FAAH using [3H]AEA as substrate after 10 mins by Dixon plot analysis
T4 sequence (P97612 whole entry): T2 sequence (whole entry)
Method in brief: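 Kinetic study in rat brain homogenate (1 µg protein per assay). [3H]AEA hydrolysis ran for 10 min at 37 °C in Tris-EDTA buffer, pH 7.4, with the AEA:fatty acid-free BSA ratio held at 1:~4.5 across substrate levels. Radioactivity was measured by charcoal separation and scintillation counting. Data were fitted to competitive, mixed-type and non-competitive models, and the best model was chosen by Akaike's criterion.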

Sequence of Fatty-acid amide hydrolase 1 (Homo sapiens, UniProt O00519, T488A) (O00519 whole entry T488A): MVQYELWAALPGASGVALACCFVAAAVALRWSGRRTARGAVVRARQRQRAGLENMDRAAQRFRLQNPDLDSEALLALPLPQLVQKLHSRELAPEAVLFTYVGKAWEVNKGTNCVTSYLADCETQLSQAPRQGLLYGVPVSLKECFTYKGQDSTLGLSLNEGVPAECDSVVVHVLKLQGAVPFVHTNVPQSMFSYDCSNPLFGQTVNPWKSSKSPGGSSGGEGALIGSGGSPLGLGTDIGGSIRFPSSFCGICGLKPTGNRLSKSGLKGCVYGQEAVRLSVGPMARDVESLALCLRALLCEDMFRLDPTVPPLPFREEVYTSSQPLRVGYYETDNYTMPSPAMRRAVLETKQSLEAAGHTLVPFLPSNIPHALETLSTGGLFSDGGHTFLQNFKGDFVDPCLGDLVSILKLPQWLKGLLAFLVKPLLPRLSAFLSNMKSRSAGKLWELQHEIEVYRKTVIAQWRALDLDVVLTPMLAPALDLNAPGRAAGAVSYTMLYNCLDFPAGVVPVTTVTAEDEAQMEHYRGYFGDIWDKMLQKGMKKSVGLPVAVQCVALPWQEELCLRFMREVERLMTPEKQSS

Cc1cccnc1NC(=O)C(C)c1ccc(Nc2ccnc(C(F)(F)F)c2)cc1 (configuration not stated)
IC50 [1]: 1900 to 9400 nM | inhibition [2]: Active | inhibition [3]: Active | inhibition [4]: Active | IC50 [5]: 2500 nM | inhibition [6]: Active | Ki [7]: 390 nM
